Experimental data taken from ChEMBL document CHEMBL4373678, “Development of hydroxamate-based histone deacetylase inhibitors of bis-substituted aromatic amides with antitumor activities” (Medchemcomm, 2019).
Values belong to the molecule of their own block, whether it stands above or below them. Activity calls are given as the source filed them. No cut-off for these calls is given here.

Assays:
Homo sapiens = species: Homo sapiens; details: at 0.5 µM;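 note: HDAC activity measured in a nuclear extract, with percent inhibition expressed against control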
[1] = Cytotoxicity against human MCF10F cells assessed as reduction in cell viability after 48 hrs by SRB assay; assay type: ADME, cell-based; details: MCF-10F
A549 [2] = test: Induction of G2/M cell cycle arrest in human A549 cells assessed as decrease in CyclinB1 expression at 1 to 2.5 uM by Western blot analysis; assay type: functional, cell-based
Outline: (§1)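 Cell-cycle arm: A549 whole-cell lysates probed for CDK1 and cyclin B. Lysis in RIPA buffer; 35 µg protein run on 15% SDS-PAGE and blotted to PVDF. Blocked in 5% milk/PBST; primary antibody 1:1000 at 4 °C overnight, HRP secondary 1:20000 for 1 h at room temperature, ECL detection. Densitometry relative to β-actin; three separate experiments.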

A549 [3] = test: Induction of cell cycle arrest in human A549 cells assessed as accumulation at G2/M phase at 5 uM after 24 hrs by PI/RNaseA staining based flow cytometry analysis relative to control; assay type: functional
Outline: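 A549 cells treated for 24 h, with vehicle as control. Cells were fixed in 70% ice-cold ethanol overnight at −20 °C, then stained with PI containing RNase A for 30 min at 37 °C. DNA content was read by flow cytometry. Mean ± SD of phase percentages from three independent experiments.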

BEAS-2B = test: Cytotoxicity against human BEAS2B cells assessed as reduction in cell viability after 48 hrs by SRB assay; assay type: ADME, cell-based
MDA-MB-231 = test: Antiproliferative activity against human MDA-MB-231 cells assessed as reduction in cell viability after 48 hrs by SRB assay; assay type: functional, cell-based; details: MDA-MB-231, 48 h
MCF7 = test: Antiproliferative activity against human MCF7 cells assessed as reduction in cell viability after 48 hrs by SRB assay; assay type: functional, cell-based; details: MCF7, 48 h
Histone deacetylase 1 [4] = biological target: T1, Histone deacetylase 1 (Homo sapiens, UniProt Q13547); test: Potency index, ratio of SAHA IC50 to compound IC50 for inhibition of recombinant HDAC1 (unknown origin) expressed in baculovirus expression system
A549 [5] = test: Induction of apoptosis in human A549 cells assessed as increase in PARP cleavage at 1 to 5 uM after 48 hrs by Western blot analysis; assay type: functional, cell-based
Outline: (§2)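 A549 cells treated at the indicated concentrations for 48 h, then blotted for cleaved caspase-3 and cleaved PARP. RIPA lysis; 35 µg protein on 15% SDS-PAGE, transferred to PVDF. Blocked in 5% milk/PBST; primary antibody 1:1000 overnight at 4 °C, HRP secondary 1:20000 for 1 h, ECL. Bands quantified by densitometry versus β-actin; three separate experiments.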

A549 [6] = test: Induction of apoptosis in human A549 cells assessed as early apoptotic cells at 1 uM after 72 hrs by Annexin V-phycoerythrin/7-AAD staining based flow cytometric analysis (reference value: 1.13%); assay type: functional
A549 [7] = test: Induction of apoptosis in human A549 cells assessed as late apoptotic cells at 1 uM after 72 hrs by Annexin V-phycoerythrin/7-AAD staining based flow cytometric analysis (reference value: 1.84%); assay type: functional
Histone deacetylase 1 [8] = biological target: T1, Histone deacetylase 1; test: Inhibition of recombinant HDAC1 (unknown origin) expressed in baculovirus expression system using Ac-peptide-AMC as substrate preincubated for 15 mins followed by substrate addition by fluorescence based protease coupled assay
A549 [9] = test: Induction of apoptosis in human A549 cells assessed as viable cells at 5 uM after 72 hrs by Annexin V-phycoerythrin/7-AAD staining based flow cytometric analysis (reference value: 96.57%); assay type: functional
A549 [10] = test: Induction of apoptosis in human A549 cells after 72 hrs by Annexin V-phycoerythrin/7-AAD staining based flow cytometric analysis; assay type: functional, cell-based
A549 [11] = test: Induction of apoptosis in human A549 cells assessed as early apoptotic cells at 2.5 uM after 72 hrs by Annexin V-phycoerythrin/7-AAD staining based flow cytometric analysis (reference value: 1.13%); assay type: functional
A549 [12] = test: Induction of apoptosis in human A549 cells assessed as late apoptotic cells at 2.5 uM after 72 hrs by Annexin V-phycoerythrin/7-AAD staining based flow cytometric analysis (reference value: 1.84%); assay type: functional
MCF-10A = test: Cytotoxicity against human MCF10A cells assessed as reduction in cell viability after 48 hrs by SRB assay; assay type: ADME, cell-based
A549 [13] = test: Antimetastatic activity in human A549 cells reduction in cell migration after 24 hrs by wound healing assay; assay type: functional, cell-based
Outline: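 A549 cells (1.5x10⁵) plated in 6-well dishes and grown overnight to confluent monolayers. Monolayers were wounded with a pipette tip, then treated at various concentrations for 24 h. Wounds were photographed at 0, 12 and 24 h and migration distance measured. Result is % wound closure relative to 0 h. Triplicate, repeated three times.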

A549 [14] = test: Inhibition of colony formation in human A549 cells at 1 to 2.5 uM after 7 days by crystal violet staining based assay; assay type: functional, cell-based
Outline: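 A549 cells plated at 800 per 35 mm dish and treated for one week, with medium replenished every 24 h. Cells were washed with PBS, fixed in methanol and stained with 1% crystal violet for 15 min. Colonies were counted. Triplicate, repeated three times.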

A549 [15] = test: Induction of G2/M cell cycle arrest in human A549 cells assessed as decrease in CDK1 expression at 1 to 2.5 uM by Western blot analysis; assay type: functional, cell-based
Outline: as §1

A549 [16] = test: Induction of apoptosis in human A549 cells assessed as necrotic cells at 2.5 uM after 72 hrs by Annexin V-phycoerythrin/7-AAD staining based flow cytometric analysis (reference value: 0.45%); assay type: functional
A549 [17] = test: Induction of apoptosis in human A549 cells assessed as early apoptotic cells at 5 uM after 72 hrs by Annexin V-phycoerythrin/7-AAD staining based flow cytometric analysis (reference value: 1.13%); assay type: functional
A549 [18] = test: Antiproliferative activity against human A549 cells assessed as reduction in cell viability after 48 hrs by SRB assay; assay type: functional, cell-based; details: A549, 48 h
Outline: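 A549 cells in RPMI 1640 with 10% FBS at 37 °C, 5% CO₂, seeded 24 h before treatment at various concentrations. Cells were fixed with 10% TCA for 1 h at 4 °C and stained with 0.4% SRB for 5 min at room temperature. After 1% acetic acid washes, dye was dissolved in 10 mM Tris and A540 read. IC50 from three independent experiments in triplicate, mean ± SD.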

A549 [19] = test: Induction of apoptosis in human A549 cells assessed as necrotic cells at 5 uM after 72 hrs by Annexin V-phycoerythrin/7-AAD staining based flow cytometric analysis (reference value: 0.45%); assay type: functional
A549 [20] = test: Induction of apoptosis in human A549 cells assessed as increase in caspase-3 cleavage at 1 to 5 uM after 48 hrs by Western blot analysis; assay type: functional, cell-based
Outline: as §2

A549 [21] = test: Induction of apoptosis in human A549 cells assessed as viable cells at 1 uM after 72 hrs by Annexin V-phycoerythrin/7-AAD staining based flow cytometric analysis (reference value: 96.57%); assay type: functional; details: A549, 72 h, read-out: Activity
A549 [22] = test: Induction of apoptosis in human A549 cells assessed as viable cells at 2.5 uM after 72 hrs by Annexin V-phycoerythrin/7-AAD staining based flow cytometric analysis (reference value: 96.57%); assay type: functional; details: A549, 72 h, read-out: Activity
Histone deacetylase 1 [23] = biological target: T1, Histone deacetylase 1; test: Inhibition of HDAC1 in human A549 cells assessed as increase in H4 acetylation after 24 hrs by immunoblot analysis; assay type: cell-based
Outline: (§3)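 A549 cells exposed to 1.0, 2.5 and 5.0 µM for 24 h, then immunoblotted for acetylated histone H3 and H4. RIPA lysates (35 µg) run on 15% SDS-PAGE and transferred to PVDF. Primary antibody 1:1000 overnight at 4 °C, HRP secondary 1:20000, ECL. Densitometry relative to β-actin; three independent experiments.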

Histone deacetylase 1 [24] = biological target: T1, Histone deacetylase 1; test: Inhibition of HDAC1 in human A549 cells assessed as increase in H3 acetylation after 24 hrs by immunoblot analysis; assay type: cell-based
Outline: as §3

A549 [25] = test: Induction of apoptosis in human A549 cells assessed as late apoptotic cells at 5 uM after 72 hrs by Annexin V-phycoerythrin/7-AAD staining based flow cytometric analysis (reference value: 1.84%); assay type: functional
A549 [26] = test: Induction of apoptosis in human A549 cells assessed as necrotic cells at 1 uM after 72 hrs by Annexin V-phycoerythrin/7-AAD staining based flow cytometric analysis (reference value: 0.45%); assay type: functional

T1 sequence (Q13547 whole entry): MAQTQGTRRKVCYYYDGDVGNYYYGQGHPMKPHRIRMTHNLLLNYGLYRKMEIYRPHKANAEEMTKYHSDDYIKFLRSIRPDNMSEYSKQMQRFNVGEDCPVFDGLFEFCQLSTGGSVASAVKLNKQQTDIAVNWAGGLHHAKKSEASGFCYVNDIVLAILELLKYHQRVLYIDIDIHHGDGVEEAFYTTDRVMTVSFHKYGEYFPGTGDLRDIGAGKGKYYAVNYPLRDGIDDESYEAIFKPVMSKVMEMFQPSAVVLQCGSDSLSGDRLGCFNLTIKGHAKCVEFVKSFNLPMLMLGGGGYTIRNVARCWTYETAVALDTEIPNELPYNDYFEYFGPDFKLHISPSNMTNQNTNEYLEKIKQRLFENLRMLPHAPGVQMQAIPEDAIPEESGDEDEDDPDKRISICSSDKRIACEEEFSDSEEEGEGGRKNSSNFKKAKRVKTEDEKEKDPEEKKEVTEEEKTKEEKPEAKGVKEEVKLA

SMILES: CCNC(=O)c1cccc(CN(C(=O)CCCCCC(=O)NO)c2ccccc2OC)c1
- inhibition (Homo sapiens): 20%

SMILES: CCNC(=O)c1cccc(CN(C(=O)CCCCCC(=O)NO)c2ccc(OC)cc2)c1
- IC50 [1]: > 100 µM
- Activity (A549 [2]): Active
- Activity (A549 [3]): 40.3%
- IC50 (BEAS-2B): > 100 µM
- IC50 (MDA-MB-231): 6.87 µM
- IC50 (MCF7): 6.96 µM
- Ratio IC50 (Histone deacetylase 1 [4]): 11.4
- Activity (A549 [5]): Active
- Activity (A549 [6]): 21.86%
- Activity (A549 [7]): 8.17%
- IC50 (Histone deacetylase 1 [8]): 0.0022 µM
- viability at 5 µM (A549 [9]; Homo sapiens, A549, 72 h, read-out: Activity): 17.7%
- Activity (A549 [10]): Dose-dependent effect
- Activity (A549 [11]): 29.35%
- Activity (A549 [12]): 27.09%
- IC50 (MCF-10A): > 100 µM
- Activity (A549 [13]): Dose-dependent effect
- inhibition (A549 [14]): Active
- Activity (A549 [15]): Active
- Activity (A549 [16]): 1.54%
- Activity (A549 [17]): 23.85%
- IC50 (A549 [18]): 2.13 µM
- Activity (A549 [19]): 0.89%
- Activity (A549 [20]): Active
- viability at 1 µM (A549 [21]): 69.1%
- viability at 2.5 µM (A549 [22]): 42%
- inhibition (Histone deacetylase 1 [23]): Dose-dependent effect
- inhibition (Histone deacetylase 1 [24]): Dose-dependent effect
- inhibition (Homo sapiens): 51%
- Activity (A549 [25]): 57.6%
- Activity (A549 [26]): 0.86%

SMILES: COc1ccccc1N(Cc1cccc(NC(=O)Cc2ccccc2)c1)C(=O)CCCCCC(=O)NO
- inhibition (Homo sapiens): 37%

SMILES: CCNC(=O)c1cccc(CN(C(=O)CCCCCC(=O)NO)c2ccc(O)cc2)c1
- inhibition (Homo sapiens): 21%

SMILES: COc1ccc(N(Cc2cccc(NC(=O)CCc3ccc(F)cc3)c2)C(=O)CCCCCC(=O)NO)cc1
- inhibition (Homo sapiens): 49%

SMILES: COc1ccccc1N(Cc1cccc(Br)c1)C(=O)CCCCCC(=O)NO
- inhibition (Homo sapiens): 21%

SMILES: COc1ccccc1N(Cc1cccc(C(=O)NCCCCCCc2ccccc2)c1)C(=O)CCCCCC(=O)NO
- inhibition (Homo sapiens): 4%

SMILES: O=C(CCCCCCC(=O)Nc1ccccc1)NO [VORINOSTAT]
- Activity (A549 [3]): 24.97%
- Activity (A549 [9]): 23.22%
- Activity (A549 [17]): 16.78%
- Activity (A549 [19]): 1.15%
- Activity (A549 [25]): 58.86%

SMILES: CCC(=O)Nc1cccc(CN(C(=O)CCCCCC(=O)NO)c2ccccc2OC)c1
- inhibition (Homo sapiens): 22%

SMILES: CCN(CC)C(=O)c1cccc(CN(C(=O)CCCCCC(=O)NO)c2ccccc2OC)c1
- inhibition (Homo sapiens): 20%

Continued, in another order:

- inhibition (Homo sapiens): 16%
SMILES: COc1ccccc1N(Cc1cccc(C(=O)NCCCCCc2ccccc2)c1)C(=O)CCCCCC(=O)NO

- inhibition (Homo sapiens): 38%
SMILES: COc1ccccc1N(Cc1cccc(C(=O)NCCc2ccccc2)c1)C(=O)CCCCCC(=O)NO

- inhibition (Homo sapiens): 15%
SMILES: COc1ccccc1N(Cc1cccc(C(=O)NCCCCc2ccccc2)c1)C(=O)CCCCCC(=O)NO

- inhibition (Homo sapiens): 27%
SMILES: COc1ccc(CCNC(=O)c2cccc(CN(C(=O)CCCCCC(=O)NO)c3ccccc3OC)c2)cc1

- inhibition (Homo sapiens): 36%
SMILES: COc1ccccc1N(Cc1cccc(C(=O)NCCc2ccc(Cl)cc2)c1)C(=O)CCCCCC(=O)NO

- inhibition (Homo sapiens): 34%
SMILES: COc1ccccc1N(Cc1cccc(C(=O)NCCCCc2ccc(F)cc2)c1)C(=O)CCCCCC(=O)NO

- inhibition (Homo sapiens): 38%
SMILES: COc1ccccc1N(Cc1cccc(C(=O)NCc2ccccc2)c1)C(=O)CCCCCC(=O)NO

- inhibition (Homo sapiens): 39%
SMILES: COc1ccccc1N(Cc1cccc(C(=O)NCCc2ccc(F)cc2)c1)C(=O)CCCCCC(=O)NO

- IC50 (MDA-MB-231): 7.24 µM
- IC50 (MCF7): 7.17 µM
- Ratio IC50 (Histone deacetylase 1 [4]): 10.9
- IC50 (Histone deacetylase 1 [8]): 0.0023 µM
- IC50 (A549 [18]): 4.05 µM
- inhibition (Homo sapiens): 53%
SMILES: COc1ccc(N(Cc2cccc(C(=O)NCCc3ccc(F)cc3)c2)C(=O)CCCCCC(=O)NO)cc1
- IC50 [1]: > 50 µM
- IC50 (BEAS-2B): > 20 µM
- IC50 (MCF-10A): > 50 µM
